According to PubChem BioAssay AID588788 (The Scripps Research Institute Molecular Screening Center, 2011):
Calls of active or inactive are those of the source.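 Rule for the calls: active = compound seen by mass spectrometry to covalently label the enzyme's active site serine; inactive = no covalent labeling seen.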

Molecular target: Platelet-activating factor acetylhydrolase (Homo sapiens) (UniProt Q13093)
Experiment: pPAFAH inhibitor binding mode by mass spectrometry – biochemical, LC-MS/MS, mechanism study, late-stage follow-up (AID 588788)
Settings: purified recombinant pPAFAH, LC-MS/MS active-site labeling
In short: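 Assay system: recombinant human pPAFAH hydrophobic-patch triple mutant / Medium: DPBS buffer / Compound dosing: one dose, 100 µM final / Times: compound exposure 60 min, 37 °C / Evaluation: catalytic serine covalent adduct presence / Benchmarks: DMSO-only enzyme sample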

Sequence of Platelet-activating factor acetylhydrolase (Homo sapiens) (Q13093 42-441 I120A/L123A/L124A limits assumed): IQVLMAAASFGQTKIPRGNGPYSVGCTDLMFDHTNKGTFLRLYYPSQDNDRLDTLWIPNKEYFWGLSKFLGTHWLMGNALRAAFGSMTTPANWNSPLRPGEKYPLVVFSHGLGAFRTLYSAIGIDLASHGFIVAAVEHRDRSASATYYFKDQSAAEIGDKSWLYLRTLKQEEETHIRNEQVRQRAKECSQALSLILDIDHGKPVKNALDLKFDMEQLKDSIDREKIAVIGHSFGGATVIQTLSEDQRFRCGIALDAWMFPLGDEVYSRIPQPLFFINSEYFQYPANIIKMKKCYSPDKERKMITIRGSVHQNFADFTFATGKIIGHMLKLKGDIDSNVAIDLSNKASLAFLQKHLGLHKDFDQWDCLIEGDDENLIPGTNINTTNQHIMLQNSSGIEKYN

outcome: active; covalent
Compound: Cc1cc(N2CCN(C(=O)Oc3ccc(-c4ccccc4)cn3)CC2)c2ccccc2n1
